Data set [1] has as its system MDA-MB-231. Briefly: Antiproliferative activity against human MDA-MB-231 cells assessed as viable cells at 40 uM incubated for 48 hrs by trypan blue dye exclusion test relative to control. Format: functional. Conditions: MDA-MB-231, 48 h, read-out: Activity.
For data set [2], the system named is RAW264.7. Briefly: Antiinflammatory activity in mouse RAW264.7 cells assessed as reduction in LPS-induced IL6 production preincubated with LPS for 24 hrs followed by compound addition and measured after 24 hrs by ELISA. Format: functional, cell-based. The essentials:
(§1)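 Murine RAW 264.7 macrophages, 1 × 10^5/well, 4 h settling, then LPS (1.0 μg/mL) for 24 h. Medium was swapped for test solutions (0.8–3.1 μM or 2.3–9.2 μM), or DXM 254.8 μM as positive control, for another 24 h. Secreted NO was measured by Griess assay; TNF-α and IL-6 by ELISA. Run in triplicate, mean ± SD.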
In general terms: An ELISA detects its analyte on a solid surface through an enzyme-linked reagent.

Data set [3] concerns RAW264.7. Briefly: Antiinflammatory activity in mouse RAW264.7 cells assessed as reduction in LPS-induced TNFalpha production preincubated with LPS for 24 hrs followed by compound addition and measured after 24 hrs by ELISA. Format: functional, cell-based. The essentials: as §1
Data set [4] concerns RAW264.7. Briefly: Antiinflammatory activity in mouse RAW264.7 cells assessed as inhibition of LPS-induced NO production measured after 24 hrs by griess reagent based assay. Format: functional, cell-based. Put shortly:
as §1

Data set [5] can be described thus: Cytotoxicity against mouse RAW264.7 cells assessed as reduction in cell viability incubated for 24 hrs by MTT assay. Format: cell-based. Conditions: read-out: MNCC. Put shortly: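 MTT viability assay: RAW 264.7 cells seeded at 2.5 × 10^4 cells/well, cultured 12 h, then given five concentrations from serial dilution (up to 6.2 or 9.2 μM; final DMSO <1%) for 24 h. Viability was calculated relative to untreated blank control; n = 3, mean ± SD.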

Data set [6] concerns MDA-MB-231. Nature of the data set: Induction of mitochondrial membrane potential loss in human MDA-MB-231 cells incubated for 48 hrs by JC1 staining based flow cytometric analysis. Format: functional, cell-based. Put shortly:
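MDA-MB-231 cells in DMEM/10% FBS exposed 48 h to 0, 8.6, 12.4 or 17.3 μM. Harvested cells stained with JC-1 for 15 min in the dark, then analysed by flow cytometry. Excitation 488 nm; green emission read at 525 nm, red at 590 nm. Output given as percent green-to-red fluorescence intensity ratio. Triplicate, mean ± SD.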

For data set [7], the system named is MDA-MB-231. Nature of the data set: Induction of apoptosis in human MDA-MB-231 cells assessed as increase in nuclear chromatin condensation incubated for 48 hrs by Hoechst 33258 staining based fluorescence microscopic method. Format: functional, cell-based. The essentials:
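MDA-MB-231 cells were grown 24 h and treated with 8.6, 12.4 or 17.3 μM for 48 h. They were then fixed 10 min, washed three times in PBS and stained 5 min with Hoechst 33258. Nuclear condensation was imaged by fluorescence microscopy (excitation 350 nm, emission 460 nm).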

The subject of another data set is L02. Briefly: Cytotoxicity against human LO2 cells assessed as reduction in cell viability at 23.1 to 185 uM incubated for 48 hrs by methylene blue assay. Format: cell-based. The settings on record: l02, 48 h. The essentials: (§2)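 MDA-MB-231, MCF-7, HepG2 and LNCaP cells were grown in DMEM; HCT-116 and LO-2 in RPMI-1640; all with 10% FBS at 37 °C, 5% CO2. Cells seeded at 1.5 × 10^5 cells/mL and incubated overnight (~12 h), then exposed to 6.2–30.9 μM or 23.1–185.0 μM (final DMSO <0.1%) for 48 h. Read by methylene blue staining; viability = Abs treated/Abs untreated × 100%, triplicate.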

Data set [8] has as its system MCF7. Briefly: Antiproliferative activity against human MCF7 cells assessed as cell viability at 188.7 uM incubated for 48 hrs by methylene blue assay relative to control. Format: functional. The settings on record: MCF7, 48 h, read-out: Activity.
Data set [9] deals with RAW264.7. Nature of the data set: Antiinflammatory activity against LPS-activated mouse RAW264.7 cells assessed as reduction in TNFalpha mRNA expression preincubated with LPS for 24 hrs followed by compound addition and measured after 24 hrs by qRT-PCR analysis. Format: functional, cell-based. Put shortly:
(§3)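 RAW 264.7 cells (DMEM, 10% FBS, 37 °C, 5% CO2) seeded at 1 × 10^5/well and held 4 h. LPS 1.0 μg/mL was added for 24 h, then medium was replaced with test agent (0.8, 1.6, 3.1 μM or 2.3, 4.6, 9.2 μM) for 24 h. TNF-α and IL-6 transcripts were quantified by real-time qPCR against GAPDH. Triplicates, mean ± SD.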

Data set [10] relates to RAW264.7. Briefly: Antiinflammatory activity against LPS-activated mouse RAW264.7 cells assessed as reduction in IL6 mRNA expression preincubated with LPS for 24 hrs followed by compound addition and measured after 24 hrs by qRT-PCR analysis. Format: functional, cell-based. Put shortly:
as §3
A general note: In qPCR the cycle at which signal appears reflects the starting amount.

The subject of data set [11] is MDA-MB-231. Nature of the data set: Antiproliferative activity against human MDA-MB-231 cells assessed as reduction in cell viability at 46.3 uM incubated for 48 hrs by methylene blue assay. Format: functional. The essentials: as §2
The subject of data set [12] is MCF7. Nature of the data set: Antiproliferative activity against human MCF7 cells assessed as reduction in cell viability at 46.3 uM incubated for 48 hrs by methylene blue assay relative to control. Format: functional. Put shortly: as §2
Another data set has as its system HepG2. Briefly: Antiproliferative activity against human HepG2 cells reduction in cell viability at 46.3 uM incubated for 48 hrs by methylene blue assay relative to control. Format: functional. The essentials: as §2
In another data set the test system is LNCaP. Nature of the data set: Antiproliferative activity against human LNCAP cells assessed as reduction in cell viability at 46.3 uM incubated for 48 hrs by methylene blue assay relative to control. Format: functional. The essentials: as §2
In the next data set the test system is HCT-116. Briefly: Antiproliferative activity against human HCT116 cells assessed as reduction in cell viability at 46.3 uM incubated for 48 hrs by methylene blue assay relative to control. Format: functional. Put shortly: as §2
The subject of data set [13] is MDA-MB-231. Nature of the data set: Induction of cell cycle arrest in human MDA-MB-231 cells assessed as increase in accumulation of cells at G0/G1 phase incubated for 48 hrs by PI/RNase staining based flow cytometric analysis. Format: functional. The essentials: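 Cells grown 24 h in DMEM/10% FBS at 37 °C, 5% CO2, then exposed 48 h to 8.6, 12.4 or 17.3 μM. Pelleted, fixed in 75% ethanol at −20 °C overnight, stained with PI-containing RNase 15 min in the dark at ambient temperature. About 10 000 cells per well analysed by flow cytometry. Triplicate, mean ± SD.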
A general note: Flow cytometry measures light scatter and fluorescence of single cells or particles in a stream.

The test system of data set [14] is RAW264.7. Nature of the data set: Inhibition of nitric oxide production in mouse RAW264.7 cells measured after 24 hrs by griess reagent based assay. Format: functional, cell-based.
Data set [15] concerns RAW264.7. Briefly: Antiinflammatory activity in mouse RAW264.7 cells assessed as inhibition LPS-induced NO production at 254.8 uM measured after 24 hrs by griess reagent based assay. Format: functional, cell-based. The essentials: as §1

Activity calls are given as the source filed them. No cut-off for these calls is given here.

`O=c1cc(-c2ccc(O)cc2)oc2cc(O)cc(O)c12` [APIGENIN]: the viability at 40 µM in the data set on MDA-MB-231 [1] worked out at 45%. Besides, the Activity entry in the data set with RAW264.7 [2] is “Dose-dependent effect”; in the data set on RAW264.7 [3], “Dose-dependent effect”; with MDA-MB-231 [7], “Dose-dependent effect”; in the data set with L02, “Non-Toxic”; in the data set with RAW264.7 [9], “Dose-dependent effect”; in the data set on RAW264.7 [10], “Dose-dependent effect”. In addition, the Activity result in the data set on MDA-MB-231 [11], in the data set on MCF7 [12], with HepG2, in the data set with LNCaP and in the data set on HCT-116 was “<=50%” throughout. Moreover, the inhibition entry with RAW264.7 [4] and in the data set with RAW264.7 [14] was “Dose-dependent effect” throughout. In addition, the MNTC at 24 h in [5] came to 9.2 µM. The outcome with MDA-MB-231 [6] and in the data set on MDA-MB-231 [13] was Active. In the data set on MCF7 [8], the viability at 188.7 µM came to 20%.

For the molecule `C[C@@H]1C[C@H]2[C@@H]3CCC4=CC(=O)C=C[C@]4(C)[C@@]3(F)[C@@H](O)C[C@]2(C)[C@@]1(O)C(=O)CO`, the inhibition entry in the data set on RAW264.7 [15] was “Active”.

(Values after ChEMBL document CHEMBL4414566, “Cytotoxicity and Anti-inflammatory Properties of Apigenin-Derived Isolaxifolin” (J Nat Prod, 2019).)
